# In ChEMBL document CHEMBL4689842, “EUbOPEN Chemogenomics Library wave 1” (2021):
# System: U2OS
# Assay: Multiplex assay against U2OS
# Type: toxicity, cell-based
# Details: human
# How it was run: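 Phenotypes for tubulin, mitochondrial mass and membrane permeability are expressed as per cents of healthy-nucleus cells. Cells were stained live at seeding with Hoechst33342, BioTracker Green Microtubule Cytoskeleton Dye, MitoTracker Red and Annexin V Alexa Fluor 680, then imaged after compound addition on a CQ1 microscope at 37°C and 5% CO2. Machine-learning gating in CellPathfinder separated Hoechst high-intensity objects from normal cells, divided normal cells by nuclear state (healthy, pyknosed, fragmented) and divided pyknosed cells into mitotic or apoptotic.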
# [1] = 12 h, 1 µM, compound concentration 1 uM, replicate 1
# [2] = 12 h, 1 µM, compound concentration 1 uM, replicate 2
# [3] = 12 h, 10 µM, compound concentration 10 uM, replicate 1
# [4] = 12 h, 10 µM, compound concentration 10 uM, replicate 2
# [5] = 24 h, 1 µM, compound concentration 1 uM, replicate 1
# [6] = 24 h, 1 µM, compound concentration 1 uM, replicate 2
# [7] = 24 h, 10 µM, compound concentration 10 uM, replicate 1
# [8] = 24 h, 10 µM, compound concentration 10 uM, replicate 2
# [9] = 48 h, 1 µM, compound concentration 1 uM, replicate 1
# [10] = 48 h, 1 µM, compound concentration 1 uM, replicate 2
# [11] = 48 h, 10 µM, compound concentration 10 uM, replicate 1
# [12] = 48 h, 10 µM, compound concentration 10 uM, replicate 2
structure (smiles),measurement,setting,value
CC(C)(C)NC[C@H](O)COc1nsnc1N1CCOCC1 [TIMOLOL],Population Apoptotic (%),[1],77%
same,Population Fragmented Nuclei (%),[1],12%
same,Population Healthy Nuclei (%),[1],80%
same,Population Hoechst High Intensity Objects (%),[1],7%
same,Population Membrane Permeable-Phenotype (%),[1],4%
same,Population Mitochondria Different-Phenotype (%),[1],9%
same,Population Mitotic Cells (%),[1],22%
same,Population Pyknosed Nuclei (%),[1],7%
same,Population Tubulin-Different-Phenotype (%),[1],8%
same,Population Apoptotic (%),[2],100%
same,Population Fragmented Nuclei (%),[2],5%
same,Population Healthy Nuclei (%),[2],88%
same,Population Hoechst High Intensity Objects (%),[2],8%
same,Population Membrane Permeable-Phenotype (%),[2],8%
same,Population Mitochondria Different-Phenotype (%),[2],11%
same,Population Mitotic Cells (%),[2],0%
same,Population Normal (%),[2],92%
same,Population Pyknosed Nuclei (%),[2],5%
same,Population Tubulin-Different-Phenotype (%),[2],18%
same,Population Apoptotic (%),[3],30%
same,Population Fragmented Nuclei (%),[3],8%
same,Population Healthy Nuclei (%),[3],77%
same,Population Hoechst High Intensity Objects (%),[3],6%
same,Population Membrane Permeable-Phenotype (%),[3],6%
same,Population Mitochondria Different-Phenotype (%),[3],8%
same,Population Mitotic Cells (%),[3],69%
same,Population Normal (%),[3],93%
same,Population Pyknosed Nuclei (%),[3],14%
same,Population Tubulin-Different-Phenotype (%),[3],8%
same,Population Apoptotic (%),[4],33%
same,Population Healthy Nuclei (%),[4],79%
same,Population Hoechst High Intensity Objects (%),[4],3%
same,Population Membrane Permeable-Phenotype (%),[4],4%
same,Population Mitochondria Different-Phenotype (%),[4],7%
same,Population Mitotic Cells (%),[4],66%
same,Population Normal (%),[4],96%
same,Population Pyknosed Nuclei (%),[4],11%
same,Population Tubulin-Different-Phenotype (%),[4],4%
same,Population Apoptotic (%),[5],63%
same,Population Fragmented Nuclei (%),[5],10%
same,Population Healthy Nuclei (%),[5],82%
same,Population Hoechst High Intensity Objects (%),[5],4%
same,Population Mitochondria Different-Phenotype (%),[5],7%
same,Population Mitotic Cells (%),[5],36%
same,Population Normal (%),[5],95%
same,Population Tubulin-Different-Phenotype (%),[5],12%
same,Population Apoptotic (%),[6],50%
same,Population Fragmented Nuclei (%),[6],11%
same,Population Healthy Nuclei (%),[6],81%
same,Population Hoechst High Intensity Objects (%),[6],5%
same,Population Membrane Permeable-Phenotype (%),[6],2%
same,Population Mitochondria Different-Phenotype (%),[6],18%
same,Population Mitotic Cells (%),[6],50%
same,Population Normal (%),[6],94%
same,Population Pyknosed Nuclei (%),[6],6%
same,Population Tubulin-Different-Phenotype (%),[6],21%
same,Population Apoptotic (%),[7],20%
same,Population Fragmented Nuclei (%),[7],7%
same,Population Healthy Nuclei (%),[7],85%
same,Population Hoechst High Intensity Objects (%),[7],5%
same,Population Membrane Permeable-Phenotype (%),[7],5%
same,Population Mitochondria Different-Phenotype (%),[7],2%
same,Population Mitotic Cells (%),[7],80%
same,Population Normal (%),[7],94%
same,Population Pyknosed Nuclei (%),[7],6%
same,Population Tubulin-Different-Phenotype (%),[7],5%
same,Population Apoptotic (%),[8],41%
same,Population Healthy Nuclei (%),[8],81%
same,Population Hoechst High Intensity Objects (%),[8],2%
same,Population Membrane Permeable-Phenotype (%),[8],3%
same,Population Mitochondria Different-Phenotype (%),[8],5%
same,Population Mitotic Cells (%),[8],58%
same,Population Normal (%),[8],97%
same,Population Pyknosed Nuclei (%),[8],11%
same,Population Tubulin-Different-Phenotype (%),[8],4%
same,Population Apoptotic (%),[9],23%
same,Population Membrane Permeable-Phenotype (%),[9],1%
same,Population Mitochondria Different-Phenotype (%),[9],12%
same,Population Mitotic Cells (%),[9],76%
same,Population Tubulin-Different-Phenotype (%),[9],5%
same,Population Apoptotic (%),[10],42%
same,Population Fragmented Nuclei (%),[10],5%
same,Population Healthy Nuclei (%),[10],88%
same,Population Hoechst High Intensity Objects (%),[10],1%
same,Population Membrane Permeable-Phenotype (%),[10],13%
same,Population Mitochondria Different-Phenotype (%),[10],17%
same,Population Mitotic Cells (%),[10],57%
same,Population Normal (%),[10],98%
same,Population Pyknosed Nuclei (%),[10],5%
same,Population Tubulin-Different-Phenotype (%),[10],21%
same,Population Apoptotic (%),[11],46%
same,Population Fragmented Nuclei (%),[11],1%
same,Population Healthy Nuclei (%),[11],93%
same,Population Hoechst High Intensity Objects (%),[11],2%
same,Population Membrane Permeable-Phenotype (%),[11],1%
same,Population Mitochondria Different-Phenotype (%),[11],9%
same,Population Mitotic Cells (%),[11],53%
same,Population Normal (%),[11],97%
same,Population Tubulin-Different-Phenotype (%),[11],6%
same,Population Apoptotic (%),[12],27%
same,Population Fragmented Nuclei (%),[12],3%
same,Population Healthy Nuclei (%),[12],91%
same,Population Hoechst High Intensity Objects (%),[12],1%
same,Population Membrane Permeable-Phenotype (%),[12],4%
same,Population Mitochondria Different-Phenotype (%),[12],10%
same,Population Mitotic Cells (%),[12],72%
same,Population Normal (%),[12],98%
same,Population Pyknosed Nuclei (%),[12],4%
same,Population Tubulin-Different-Phenotype (%),[12],13%
O=c1[nH]c2ccccc2n1C1CCN(Cc2ccc(-c3[nH]c4cc5ncnc5cc4nc3-c3ccccc3)cc2)CC1,Population Apoptotic (%),[1],44%
same,Population Fragmented Nuclei (%),[1],6%
same,Population Healthy Nuclei (%),[1],87%
same,Population Hoechst High Intensity Objects (%),[1],5%
same,Population Membrane Permeable-Phenotype (%),[1],37%
same,Population Mitochondria Different-Phenotype (%),[1],11%
same,Population Mitotic Cells (%),[1],55%
same,Population Normal (%),[1],94%
same,Population Pyknosed Nuclei (%),[1],5%
same,Population Tubulin-Different-Phenotype (%),[1],24%
same,Total Cell Count,[1],162
same,Population Apoptotic (%),[2],37%
same,Population Fragmented Nuclei (%),[2],7%
same,Population Healthy Nuclei (%),[2],85%
same,Population Hoechst High Intensity Objects (%),[2],8%
same,Population Membrane Permeable-Phenotype (%),[2],25%
same,Population Mitochondria Different-Phenotype (%),[2],16%
same,Population Mitotic Cells (%),[2],62%
same,Population Normal (%),[2],91%
same,Population Pyknosed Nuclei (%),[2],7%
same,Population Tubulin-Different-Phenotype (%),[2],23%
same,Total Cell Count,[2],124
same,Population Apoptotic (%),[3],30%
same,Population Fragmented Nuclei (%),[3],19%
same,Population Healthy Nuclei (%),[3],66%
same,Population Hoechst High Intensity Objects (%),[3],4%
same,Population Membrane Permeable-Phenotype (%),[3],29%
same,Population Mitochondria Different-Phenotype (%),[3],61%
same,Population Mitotic Cells (%),[3],69%
same,Population Normal (%),[3],95%
same,Population Pyknosed Nuclei (%),[3],13%
same,Population Tubulin-Different-Phenotype (%),[3],100%
same,Total Cell Count,[3],173
same,Population Apoptotic (%),[4],46%
same,Population Fragmented Nuclei (%),[4],38%
same,Population Healthy Nuclei (%),[4],51%
same,Population Hoechst High Intensity Objects (%),[4],7%
same,Population Membrane Permeable-Phenotype (%),[4],54%
same,Population Mitochondria Different-Phenotype (%),[4],75%
same,Population Mitotic Cells (%),[4],53%
same,Population Normal (%),[4],92%
same,Population Pyknosed Nuclei (%),[4],9%
same,Total Cell Count,[4],142
same,Population Apoptotic (%),[5],42%
same,Population Fragmented Nuclei (%),[5],7%
same,Population Healthy Nuclei (%),[5],83%
same,Population Hoechst High Intensity Objects (%),[5],5%
same,Population Membrane Permeable-Phenotype (%),[5],31%
same,Population Mitochondria Different-Phenotype (%),[5],12%
same,Population Mitotic Cells (%),[5],57%
same,Population Normal (%),[5],94%
same,Population Pyknosed Nuclei (%),[5],9%
same,Population Tubulin-Different-Phenotype (%),[5],16%
same,Total Cell Count,[5],211
same,Population Apoptotic (%),[6],41%
same,Population Healthy Nuclei (%),[6],81%
same,Population Hoechst High Intensity Objects (%),[6],3%
same,Population Membrane Permeable-Phenotype (%),[6],14%
same,Population Mitochondria Different-Phenotype (%),[6],15%
same,Population Mitotic Cells (%),[6],58%
same,Population Normal (%),[6],96%
same,Population Pyknosed Nuclei (%),[6],11%
same,Total Cell Count,[6],157
same,Population Apoptotic (%),[7],55%
same,Population Fragmented Nuclei (%),[7],19%
same,Population Healthy Nuclei (%),[7],50%
same,Population Hoechst High Intensity Objects (%),[7],6%
same,Population Membrane Permeable-Phenotype (%),[7],53%
same,Population Mitochondria Different-Phenotype (%),[7],91%
same,Population Mitotic Cells (%),[7],44%
same,Population Normal (%),[7],93%
same,Population Pyknosed Nuclei (%),[7],30%
same,Total Cell Count,[7],174
same,Population Apoptotic (%),[8],80%
same,Population Fragmented Nuclei (%),[8],28%
same,Population Healthy Nuclei (%),[8],38%
same,Population Hoechst High Intensity Objects (%),[8],14%
same,Population Membrane Permeable-Phenotype (%),[8],72%
same,Population Mitochondria Different-Phenotype (%),[8],88%
same,Population Mitotic Cells (%),[8],19%
same,Population Normal (%),[8],85%
same,Population Pyknosed Nuclei (%),[8],32%
same,Population Tubulin-Different-Phenotype (%),[8],100%
same,Total Cell Count,[8],130
